TAAR1 antagonist – human TAAR1 antagonists, primary screen, Fluo-8 calcium fluorescence, CHO RD-HGA16 cells; Trace amine-associated receptor 1 (Homo sapiens), Q96RJ0; antagonist; inhibition, % at 3 µM; 1.5% of 360,000 active; AID 624466, 2012;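 active means inhibition above a per-plate cutoff, the mean inhibition of test compounds on that plate plus 3 SD, cut at about 49% in these data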;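 further: 0% = DMSO plus EC80 beta-PEA response and 100% = DMSO alone without agonist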
Target sequence (Q96RJ0 whole entry, looked up): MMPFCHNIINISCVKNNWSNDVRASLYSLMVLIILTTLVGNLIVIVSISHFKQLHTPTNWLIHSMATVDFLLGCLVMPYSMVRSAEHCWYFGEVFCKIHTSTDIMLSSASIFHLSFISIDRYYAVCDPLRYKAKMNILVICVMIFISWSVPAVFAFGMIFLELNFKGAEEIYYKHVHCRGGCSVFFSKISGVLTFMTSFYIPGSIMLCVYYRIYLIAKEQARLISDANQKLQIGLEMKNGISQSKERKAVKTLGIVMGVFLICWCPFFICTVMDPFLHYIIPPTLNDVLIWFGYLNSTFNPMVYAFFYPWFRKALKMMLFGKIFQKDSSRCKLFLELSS
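Test system: hTAAR1-expressing CHO RD-HGA16 cells, Gα16-coupled; Probe or stimulus: EC80 β-phenethylamine stimulus; Compound dosing: single nominal final test compound concentration of 3 µM; Timing: 140 s kinetic read after compound, 140 s after agonist; Signal: Fluo-8 calcium-sensitive fluorescence; Measure: % inhibition of agonist calcium response; Controls: DMSO and EC80 PEA controls.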
OX1R antag-1 – antagonists of human orexin 1 receptor (OX1R); Orexin/Hypocretin receptor type 1 (Homo sapiens), O43613; OX1R-expressing cells, FRET antagonist read-out; inhibition, % at 6.6 µM; 1.8% of 330,000 active; AID 485270, 2010; in the data active means inhibition mostly above about 38%, no sharp cut-off; inactive means mostly below about 40%;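 further: 0% = agonist challenge alone and 100% = reference antagonist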
CHO parental Ca – ATP-evoked calcium signal inhibitors, parental CHO, primary screen, counter-screen for OX1R antagonist project, cell-based, fluorescence, Fluo-8 calcium dye. parental CHO-K1, ATP-induced calcium, Fluo-8 fluorescence. inhibition, % at 5.6 µM. 0.63% of 330,000 active;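 active means inhibition above that plate's mean sample inhibition plus 3 SD, cut at about 26% in these data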;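 further: 0% = ATP-challenged DMSO wells and 100% = DMSO wells without ATP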
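Measured by: calcium-sensitive Fluo-8 fluorescence / Test system: CHO parental line / Controls: ATP-challenged DMSO wells low, unchallenged DMSO wells high / Measure: % inhibition / Compound: single nominal dose of 5.6 µM per compound / Replicates: single well per compound, no replicates / Reagent: ATP as calcium-mobilizing challenge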
GPR7 antagonist – GPR7 receptor antagonists, primary screen, cell-based, fluorescence, single concentration | AID 1861, 2009 | GPR7-expressing cells, fluorescence antagonist assay | Neuropeptides B/W receptor type 1 (Homo sapiens), P48145 | 1.1% of 290,000 active | inhibition, % at 4.4 µM; in the data active means inhibition above about 16%, passing the limit was not always enough;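 further: cells stimulated with the agonist NPW; 0% = agonist with vehicle and 100% = vehicle without agonist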
TAAR1 agonist – human TAAR1 agonists, primary screen, Fluo-8 calcium fluorescence, CHO RD-HGA16 cells | Trace amine-associated receptor 1 (Homo sapiens), Q96RJ0 | vehicle wells 0%, saturating PEA agonist 100% | activation, % at 3 µM | 0.99% of 360,000 active | AID 624467, 2012;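 active means activation above the mean activation of all test compounds in the run plus 3 SD, cut at about 38% in these data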
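Signal – calcium-sensitive Fluo-8 signal, excitation 470-495, emission 515-575 nm · System – RD-HGA16 (CHO) cells co-expressing Gα16 and hTAAR1 · Incubation – 17-24 h seeding, 75 min 37 °C dye, 30 min RT · Compound dosing – 3 µM single concentration · Repeats – no replicates (n 1)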
OX1R antag-2 – OX1R (HCRTR1) antagonists, primary screen, fluorescence, CHO/OX1R cells, Fluo-8 calcium, orexin A; Fluo-8 calcium fluorescence; inhibition, % at 5 µM; AID 434989, 2010; 0.43% of 330,000 active;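 active means inhibition above its plate's threshold, mean inhibition of all tested compounds on the plate plus 3 SD, cut at about 37% in these data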;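 further: 0% = orexin A challenge wells and 100% = SB-334867-A antagonist wells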
OX1R Ca confirm – OX1R (HCRTR1) antagonists, confirmation, fluorescence, CHO/OX1R cells, Fluo-8 calcium, orexin A. inhibition, % at 5 µM. orexin A calcium Fluo-8 fluorescence. shares compounds with OX1R antag-2. AID 492963, 2010. 38% of 1,100 active; in the data active means inhibition above about 29%;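 further: 0% = agonist challenge alone and 100% = reference antagonist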
CHO Ca counter – ATP-evoked calcium inhibition in parental CHO, counter-screen for OX1R antagonist project, cell-based, fluorescence, CHO-K1, triplicate; shares compounds with OX1R antag-2; ATP-induced calcium, Fluo-8 fluorescence; inhibition, % at 5.6 µM; 9.3% of 1,100 active; AID 492965, 2010;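 active means inhibition above a per-plate limit, the mean inhibition of that plate's test compounds plus 3 SD, cut at about 25% in these data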;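 further: 0% = ATP challenge with DMSO and 100% = DMSO without ATP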
OX1R HTRF conf – OX1R (HCRTR1) antagonists, confirmation, cell-based, HTRF; OX1R-expressing cells, HTRF antagonist assay; inhibition, % at 6.6 µM; 49% of 1,800 active; shares compounds with OX1R antag-1; in the data active means inhibition above about 55%;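 further: CHO cells expressing OX1R stimulated with orexin A at about EC80; 0% = agonist challenge alone and 100% = reference antagonist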
CHO-K1 HTRF – signal inhibition in parental CHO-K1 cells, counter-screen for OX1R antagonist project, cell-based, HTRF. shares compounds with OX1R antag-1. HTRF counterscreen. inhibition, % at 6.6 µM. 48% of 1,800 active. AID 493232, 2011; in the data active means inhibition above about 17%;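 further: 0% = agonist challenge with vehicle and 100% = vehicle alone without agonist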
nonsel antag count – nonselective antagonists in TAAR1 counter-screen cells, counter-screen for hTAAR1 antagonist project, cell-based, fluorescence, calcium | 77% of 2,400 active | shares compounds with TAAR1 antagonist | inhibition, % at 3 µM | counterscreen cell line, antagonist mode | AID 651780, 2012; in the data active means inhibition above about 22%;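 further: CHO-Ga16 host cells stimulated with ATP at an EC80 level; 0% = agonist EC80 plus vehicle and 100% = vehicle without agonist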
TAAR1 antag conf – human TAAR1 antagonists, retest of hits, confirmation, cell-based, fluorescence. inhibition, % at 3 µM. shares compounds with TAAR1 antagonist. TAAR1-expressing cells, fluorescence antagonist read-out. 40% of 2,400 active; in the data active means inhibition above about 49%;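 further: CHO-Ga16 host cells challenged with agonist PEA near its EC80; 0% = agonist at EC80 plus vehicle and 100% = vehicle with no agonist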
Ga16 nonsel ag – calcium activation in Ga16-expressing cells, counter-screen for TAAR1 antagonist project, cell-based, fluorescence. shares compounds with TAAR1 antagonist. agonist counterscreen. activation, % at 3 µM. 18% of 2,400 active. AID 651953, 2012; in the data active means activation above about 12%;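 further: 0% = vehicle wells and 100% = saturating stimulus response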
TAAR1 ag counter – TAAR1 activation by candidate antagonists – cell-based, fluorescence, counter-screen for TAAR1 antagonist project; shares compounds with TAAR1 antagonist; hTAAR1 cell line, agonist mode; activation, % at 3 µM; 2% of 2,400 active; in the data active means activation above about 37%;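 further: CHO cells stably expressing TAAR1 with calcium dye readout; 0% = DMSO vehicle and 100% = full agonist response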
Numbers without * were called inactive; · = no result shown. In the library only some 4.6% were active in any assay of this set; here they are far more common.

SMILES | TAAR1 antagonist | OX1R antag-1 | CHO parental Ca | GPR7 antagonist | TAAR1 agonist | OX1R antag-2 | OX1R Ca confirm | CHO Ca counter | OX1R HTRF conf | CHO-K1 HTRF | nonsel antag count | TAAR1 antag conf | Ga16 nonsel ag | TAAR1 ag counter
O=C(Nc1ccc(S(=O)(=O)NCc2ccco2)cc1)c1ccc2ccccc2n1 | 70* | 45* | 20 | 1 | 10 | 30 | 37* | 7 | 66* | 10 | 38* | 58* | 6 | 5
O=C1N[C@@H](Cc2cn(S(=O)(=O)c3ccc(F)cc3)c3ccccc23)C(=O)N[C@H]1Cc1ccccc1 | · | 31 | -21 | · | · | -11 | · | · | · | · | · | · | · | ·
CC(NS(=O)(=O)c1cccc(Cl)c1)C(=O)Nc1ccc(-c2nc3ccccc3s2)cc1 (stereo not drawn) | 64* | 55 | -4 | -7 | 25 | 34 | 12 | -8 | · | · | 37* | 45 | 12* | 24
O=C1CCCc2[nH]c3cccc(/C(=C/c4ccccc4)c4ccccc4)c3c21 | 16 | 48 | 4 | -7 | 5 | 39 | 19 | 0 | · | · | · | · | · | ·
CCOC(=O)C1=C(COC(=O)/C=C/c2cccc(OC)c2)NC(=O)NC1C (stereo not drawn) | 67* | 73* | -17 | 7 | 17 | 25 | 31* | -5 | 49 | 0 | 22* | 53* | 9 | 14
Cc1[nH]c(=O)[nH]c(=O)c1S(=O)(=O)N1CCCC(C(=O)NCCc2ccc(Cl)cc2)C1 (stereo not drawn) | · | 25 | 0 | -8 | · | 33 | 1 | -7 | · | · | · | · | · | ·
COc1ccccc1NS(=O)(=O)c1ccc2oc(SC(C)C(=O)N3CCNC3=O)nc2c1 (stereo not drawn) | 74* | 32* | -10 | · | 23 | 36 | 31* | -1 | 62* | -10 | 40* | 52* | 16* | 16
NC(=O)c1ccsc1NC(=O)COC(=O)/C=C/c1ccccc1[N+](=O)[O-] | 78* | 24 | -3 | · | 21 | 57* | 25 | -8 | · | · | 38* | 60* | 14* | 22
COC(=O)c1cnn2c(C(F)(F)F)cc(-c3ccccc3)nc12 | -8 | 18 | 2 | -11 | 6 | -31 | · | · | · | · | · | · | · | ·
O=C(CN(c1cccc([N+](=O)[O-])c1)S(=O)(=O)c1ccccc1)N(Cc1ccccc1)Cc1ccccc1 | 24 | 24 | -3 | -4 | 4 | 29 | -1 | -13 | · | · | · | · | · | ·

Source: PubChem BioAssay (The Scripps Research Institute Molecular Screening Center)
